NS3 helicase inh = blocks Hepatitis C virus NS3 helicase unwinding; NS3 helicase DNA unwinding, Cy5 molecular beacon fluorescence; inhibition, % at 10.9 µM; 0.56% of 290,000 active;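 active = inhibition above the mean of all tested compounds plus 3 SD, set per campaign, cut at about 35% in these data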;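 also: 0% = DMSO wells and 100% = thioflavine S control wells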
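Compound dosing – single dose, 10.9 µM nominal final, DMSO 0.8% final · System – NS3 helicase fragment of HCV · Buffer or medium – MOPS pH 6.5, MgCl2, DTT, Tween20, BSA · Signal – Cy5 beacon fluorescence read at start and 1 h · Also added – annealed dual-labelled DNA beacon duplex, ATP-started · Schedule – 1 h at 25 °C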
PHOSPHO1 inh = blocks human PHOSPHO1 phosphatase activity. Q8TCT1. recombinant PHOSPHO1, absorbance phosphatase assay. inhibition, % at 13.3 µM. 1.1% of 290,000 active; in the data active = inhibition above about 60%
Target sequence (Q8TCT1 whole entry, looked up): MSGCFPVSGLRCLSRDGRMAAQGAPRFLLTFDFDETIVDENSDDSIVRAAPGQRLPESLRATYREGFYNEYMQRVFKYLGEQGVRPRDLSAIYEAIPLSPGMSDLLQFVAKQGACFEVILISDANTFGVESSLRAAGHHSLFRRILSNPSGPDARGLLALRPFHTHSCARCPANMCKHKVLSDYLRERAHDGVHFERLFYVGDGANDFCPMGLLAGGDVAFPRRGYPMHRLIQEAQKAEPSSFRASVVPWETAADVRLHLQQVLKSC
IMP-1 inhibitor = inhibitors of Pseudomonas aeruginosa IMP-1 metallo-beta-lactamase; purified IMP-1, nitrocefin hydrolysis, epi-absorbance fluorescence; inhibition, % at 5.6 µM; 0.45% of 290,000 active;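 active = inhibition above the mean plus 3 SD of all compounds in the same screening run, cut at about 4.5% in these data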;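 also: 0% = IMP-1 with DMSO and 100% = DMSO wells lacking enzyme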
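System: purified IMP-1; amount: IMP-1 0.2 nM before substrate addition; compound: single dose, 5.6 µM; times: 25 °C, 15 min preincubation, 25 min reaction; signal: Epi-absorbance via hydrolysed-nitrocefin quenching of white-plate fluorescence, 480/530 nm, EDTA stop; benchmarks: DMSO with and without IMP-1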
HCV core dimer = HCV core protein dimerization inhibition. AID 1899. inhibition, % at 5 µM. TR-FRET GST/Flag-core106 dimerization, 1536-well. 0.33% of 300,000 active;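 active = inhibition above the mean of all tested compounds plus 3 SD, set per screening campaign, cut at about 45% in these data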
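assay system = GST-tagged and Flag-tagged HCV core protein residues 1-106 | controls = unlabelled core106 and no-GST-core106 wells | incubation = compound-protein-antibody incubation 4 h at 22.5 °C | probe or stimulus = Eu donor and XL665 acceptor anti-tag antibodies | read-out = % inhibition based on acceptor/donor emission ratio | signal = TR-FRET 671 and 617 nm emission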
UBC9 SUMO inh = SUMOylation inhibition; 0.36% of 290,000 active; P63279; inhibition, % at 35 µM; HTRF SUMOylation assay, SAE1/SAE2 + UBC9, in vitro; AID 2006; in the data active = inhibition above about 50%, passing the limit was not always enough
Target sequence (P63279 whole entry, looked up): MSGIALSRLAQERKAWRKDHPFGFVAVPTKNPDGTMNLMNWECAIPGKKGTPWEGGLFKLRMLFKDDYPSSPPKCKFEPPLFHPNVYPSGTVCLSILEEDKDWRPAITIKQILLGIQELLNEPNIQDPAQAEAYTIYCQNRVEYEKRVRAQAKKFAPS
VIM-2 inhibitor = blocks Pseudomonas aeruginosa VIM-2 metallo-beta-lactamase. 0.89% of 290,000 active. purified VIM-2, nitrocefin hydrolysis, epi-absorbance fluorescence. inhibition, % at 5.6 µM. AID 1527;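 active = inhibition above the mean of all tested compounds plus 3 SD, cutoff set per screening run, cut at about 7.5% in these data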;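 also: red hydrolysis product quenches plate fluorescence so inhibitors raise well fluorescence; 0% = enzyme with DMSO and 100% = DMSO without enzyme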
NS3 hel confirm = HCV NS3 helicase inhibition, confirmation assay | shares compounds with NS3 helicase inh | NS3 helicase DNA unwinding, Cy5 molecular beacon fluorescence | inhibition, % at 10.9 µM | 31% of 1,600 active | AID 1943;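 active = inhibition above the mean of all tested compounds plus 3 SD, cutoff set per campaign, cut at about 36% in these data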
FID counter trip = counter-screen for HCV NS3 helicase inhibitors: DNA intercalator displacement; shares compounds with NS3 helicase inh; DNA fluorescent intercalator displacement, fluorescence; inhibition, % at 7.9 µM; 4% of 1,600 active; AID 1945; in the data active = inhibition above about 37%;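 also: 0% = vehicle and 100% = reference compound; higher means more displacement of ethidium bromide from the DNA hairpin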
DNA FID DR = displaces fluorescent intercalator from DNA, HCV helicase counter-screen | shares compounds with NS3 helicase inh | fluorescent intercalator displacement from DNA, fluorescence | IC50, µM | 120 tested, under 10 active; call rule not given here
Numbers without * were called inactive; nt = no result shown. In the library only some 3.1% were active in any assay of this set; here they are far more common.

SMILES	NS3 helicase inh	PHOSPHO1 inh	IMP-1 inhibitor	HCV core dimer	UBC9 SUMO inh	VIM-2 inhibitor	NS3 hel confirm	FID counter trip	others
CCn1cc(CNC(=O)c2ccc(Cl)c([N+](=O)[O-])c2)c(C)n1	36.0*	-18.9	0.1	1.8	1.0	0.0	-13.3	1.2
COc1cc(/C=N/NC(=O)c2cc[n+]([O-])cc2)ccc1O	6.4	26.5	-5.6	-12.4	17.9	-1.6	nt	nt
CCCN(C(=O)CCSc1ccc(F)cc1)c1c(N)n(Cc2ccccc2)c(=O)[nH]c1=O	0.1	32.6	0.8	-0.1	8.4	1.0	nt	nt
Cc1[nH]c(C)c(S(=O)(=O)Nc2cccc(Cl)c2C)c1C(=O)N1CCCCC1	-2.9	15.9	-2.4	0.2	0.4	-1.2	nt	nt
COc1ccccc1/C=C(/C(=O)OCC(=O)Nc1cc(C)ccc1C)c1ccccc1	-0.5	4.1	-2.4	9.6	-15.2	-1.3	nt	nt
O=C(CSc1ccc(Br)c2cccc(Cl)c12)Nc1ccc(S(=O)(=O)Nc2nccs2)cc1	38.3*	30.5	-1.8	3.9	57.3	-3.7	38.0*	8.0
CCOC(=O)CC(=O)CSc1nc(-c2ccc3c(c2)OCO3)cc(C(F)(F)F)c1C#N	37.2*	31.5	-1.9	-24.3	-12.0	0.6	-2.0	0.7
Cc1cccc2cc(C#N)c(NCCCn3ccnc3)nc12	-4.5	53.2	-0.5	3.2	16.8	0.8	nt	nt
CC1(C)Nc2ccc(O)cc2-c2c1ssc2=S	28.1	20.6	-3.0	-0.7	52.7	-2.4	nt	nt
O=C(COC(=O)c1c2c(nc3ccccc13)CCCC2)c1cccs1	40.6*	7.2	0.8	-5.0	-1.5	1.8	-6.2	-19.7
CCc1cc(=O)oc2c3c(cc(OCC(=O)NCCC(=O)O)c12)OC(C)(C)CC3	13.3	2.5	-5.3	7.3	37.5	1.8	nt	nt
NC(=S)Nc1cccc(-c2n[nH]c(=S)o2)c1	-17.8	-55.6	-3.7	0.8	17.0	-3.5	nt	nt
COC(=O)c1nc(-c2ccccc2)oc1N1CCOCC1	10.4	-8.2	-2.0	-0.4	8.6	1.2	nt	nt
O=c1oc2ccccc2nc1/C=C(O)/C=C/c1ccc(F)cc1	30.6	-14.7	-2.0	-0.2	21.2	-2.5	nt	nt
Cc1nn(C(C)C(=O)NCCc2ccco2)c(=O)c2nn(-c3ccccc3)c(C)c12 (stereo unspecified)	3.7	27.6	-0.7	0.7	13.2	-1.4	nt	nt
CCOCc1cc(=O)[nH]c(SC)n1	-1.8	18.5	-1.0	nt	0.0	-0.2	nt	nt
CCN(CC)c1ccc2nc3ccccc3[n+](CC)c2c1	57.1*	-100.1	-9.2	-378.3	-135.1	11.3*	98.9*	50.9*
CCCOc1ccc(/C=c2\sc3nc(-c4ccco4)nn3c2=O)cc1OCC	42.3*	36.3	-0.6	10.5	2.3	-2.6	-12.4	-2.1
CCOC(=O)c1sc2ncn(/N=C/N(C)C)c(=O)c2c1C	41.4*	-0.6	-3.3	-2.7	17.7	-3.6	-4.7	10.9
C(=C\c1ccco1)/c1ccc2ccccc2n1	42.0*	31.2	1.5	53.2*	38.7	3.0	5.9	6.8
Cc1cc2cc(C(c3nnnn3Cc3ccco3)N3CCc4ccccc4C3)c(=O)[nH]c2cc1C (stereo unspecified)	39.0*	-41.5	-1.3	24.9	28.9	-0.3	64.5*	-3.5	DNA FID DR=>79.4
COc1cc(Br)c(/C=C/c2ccc3cccc(O)c3n2)cc1OC	14.4	7.1	-3.1	-5.0	-2.5	-2.7	nt	nt
Cc1cccc(C)c1N1C(=O)CCC(C)(C)C1=O	14.5	18.7	-0.3	-13.0	0.3	-0.6	nt	nt
CCCNC(=S)N1CCN(Cc2ccc3c(c2)OCO3)CC1	54.8*	16.8	-2.2	-5.9	-16.1	-2.2	-5.6	11.2
CCc1cc(=O)oc2c3c(cc(OCC(=O)NC4CC4)c12)OC(C)(C)CC3	42.0*	44.2	1.1	0.1	30.7	2.8	-8.1	-37.2
SMILES	NS3 helicase inh	PHOSPHO1 inh	IMP-1 inhibitor	HCV core dimer	UBC9 SUMO inh	VIM-2 inhibitor	NS3 hel confirm	FID counter trip	others
NC(=S)N/N=C/c1ccc2cccc(OCc3ccccc3)c2n1	38.7*	5.2	-2.5	-4.0	42.9	-3.1	-1.7	-20.9
Cc1nn(CC(=O)NCCc2cccs2)c(=O)c2nn(-c3ccccc3)c(C)c12	49.2*	12.7	-2.2	28.2	4.1	-2.0	-10.1	-25.1
COc1ccc(OC)c(/C=C/c2ccc3cccc(O)c3n2)c1	59.9*	1.1	-5.0	-16.4	16.1	-5.6	-10.7	-0.9
Cc1ccc(Cn2cc(CCC(=O)O)c3ccccc32)cc1	48.6*	18.4	13.0*	-33.2	3.0	4.5	12.1	-21.1
O=C(COC(=O)/C=C/c1cccc([N+](=O)[O-])c1)NCC1CCCO1 (stereo unspecified)	48.3*	5.6	-3.1	1.0	24.4	-4.7	-7.4	3.7
Cc1ccc(N=C2S/C(=C\c3cn(CC(=O)O)c4ccccc34)C(=O)N2C)cc1	31.9	-13.0	0.8	6.0	5.6	0.8	nt	nt
COc1ccc(CCNC(=O)CCCN2C(=O)C(c3ccccc3)Oc3cccnc32)cc1OC (stereo unspecified)	-2.4	49.0	0.1	-0.6	16.0	-0.6	nt	nt
Cc1ccc(S(=O)(=O)N2CCOCC2)cc1NC(=O)CSc1n[nH]c(N)n1	-13.2	28.3	-1.1	-1.6	-3.6	-1.3	nt	nt
CCOC(=O)/C(C(C)=O)=C1\OC(=O)c2ccccc21	44.4*	20.3	-2.7	-3.2	22.3	-2.7	-7.4	6.6
ClCc1csc(N/N=C/c2cccs2)n1	43.2*	33.4	-4.3	18.5	13.2	-3.6	3.8	16.2
N=c1c(C(=O)NC2CCCC2)cc2c(=O)n3ccccc3nc2n1CCCN1CCOCC1	9.4	32.3	-4.4	-11.4	24.4	2.3	nt	nt
CCCCN(C(=O)c1ccccc1OCc1ccc(F)cc1)c1c(N)n(CC(C)C)c(=O)[nH]c1=O	2.4	19.0	-1.9	3.5	-1.2	0.5	nt	nt
CN=c1scc(-c2ccc(F)cc2)n1/N=C/c1ccc(O)c(O)c1	45.2*	-5.1	-0.1	nt	3.8	-2.8	-20.6	8.5
O=C(Nc1ccccc1)[C@@H]1[C@@H]2C(=O)N(c3ccc(F)cc3)C(=O)[C@@H]2[C@H]2C=CC=NN21	60.6*	32.8	1.2	3.4	12.0	2.7	-19.3	-7.4
CC(=O)OCCc1[nH]c2ccccc2c1C	52.4*	-1.7	-2.3	-6.8	-3.5	-0.2	-16.1	2.4
